From PMC11868578 (Nature Communications, 2025)
In brackets after ≈: the same amount, converted by molar mass.

What was measured:
[1] = tested on: N-YFP IBs (N protein condensates); assay: N-YFP inclusion bodies; format: cell-based, Nicotiana benthamiana
PVY = assay: Inactivation activity against PVY; format: in vivo; conditions: read-out: Inhibition rate (inactivation activity) against PVY
PMMoV = assay: Inactivation activity against PMMoV; format: in vivo; conditions: read-out: Inhibition rate (inactivation activity) against PMMoV
TSWV = assay: Anti-TSWV assay, half-leaf method on Nicotiana glutinosa; format: in vivo, tomato spotted wilt virus; conditions: for Curative effect (%) / Inactive effect (%) (inactivation activity) / Protective effect (%): 500 µg/mL, half-leaf method, N. glutinosa, mean ± SD, n = 3; for EC50: Orthotospovirus tomatomaculae, in Nicotiana glutinosa
Procedure, shortened: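 Half-leaf test on healthy N. glutinosa, leaves pre-dusted with carborundum and virus extract brushed on. Curative: leaves rinsed 30 min after inoculation, then agent put on the right half. Protective: agent put on 12 h before inoculation. Inactivation: agent mixed 1:1 with virus extract on ice for 30 min, then put on the right half; left half got buffer-diluted virus. Plants grown at 25 °C day/23 °C night. Lesions counted after about 2 days. EC50 from 31.25–500 µg/mL.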

N WT (NWT) = molecular target: T1, N WT (NWT) (Tomato spotted wilt virus (TSWV), UniProt P26000 1-258); assay: BLI
T1 sequence: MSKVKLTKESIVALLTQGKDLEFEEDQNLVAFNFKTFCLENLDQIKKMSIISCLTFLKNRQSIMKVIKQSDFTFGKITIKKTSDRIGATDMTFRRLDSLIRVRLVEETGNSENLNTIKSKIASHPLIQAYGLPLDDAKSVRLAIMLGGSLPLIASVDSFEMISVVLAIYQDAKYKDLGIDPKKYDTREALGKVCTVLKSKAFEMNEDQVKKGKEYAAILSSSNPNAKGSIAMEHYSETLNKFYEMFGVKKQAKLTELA

Molecule | Effect on N-YFP particle number, leaves treated at 36 h ([1]; 36 hpi) | Effect on large N-YFP granules, leaves treated at 72 h ([1]; 72 hpi) | inhibition at 500 µg/mL (PVY) [%] | inhibition at 500 µg/mL (PMMoV) [%] | Curative effect (%) (TSWV) | Inactive effect (%) (inactivation activity) (TSWV) | Protective effect (%) (TSWV) | Inactive effect (%) (inactivation activity) (TSWV; listed as ningnanmycin) | EC50 (TSWV) [µg/mL] | Inactive effect (%) (inactivation activity) (TSWV; listed as ribavirin) | Kd (N WT (NWT)) [nM]
OCCCCCCO [1,6-hexanediol] | significant reduction in particle number | difficult to observe a significant decrease in the number of large particles | – | – | – | – | – | – | – | – | –
CNCC(=O)N[C@@H](CO)C(=O)N[C@H]1[C@H](O)[C@@H](O)[C@H](n2ccc(N)nc2=O)O[C@@H]1C(N)=O [Ningnanmycin] | – | – | 77.6 | 72 | 57.9 ± 1.5 | 69.3 ± 2.4 | 61.7 ± 5.2 | 69.3 | 149 ± 8.7 (≈ 337 µM) | – | –
NC(=O)c1ncn([C@@H]2O[C@H](CO)[C@@H](O)[C@H]2O)n1 [Ribavirin] | – | – | 55.3 | 56.5 | 39.2 ± 3.2 | 43.7 ± 7.5 | 40.4 ± 6.8 | – | 802 ± 12.6 (≈ 3280 µM) | 43.7 | –
GAGAGCAAUUGUGUCAGAA (ssRNA) [biotinylated RNA (BLI)] | – | – | – | – | – | – | – | – | – | – | 7.3
